Compound activity (PubChem)
Most compounds without a hit are left out; they make up all but 3.5% or so of the library.
NF-kB expr up: activators of NF-kB expression in neurons, primary screen, cell-based, HTS | human neuronal cells, NF-kB reporter expression; stronger effect = higher value | fold change at 12.5 µM | 1.6% of 190,000 active; in the data active = fold change above about 3.3
APP 5'UTR act: activators of APP 5'UTR luciferase reporter, primary screen, SH-SY5Y cells. activation, % at 2 µM. AID 1276, 2008. 1% of 190,000 active. SH-SY5Y APP 5'UTR luciferase reporter, luminescence; zero percent = DMSO vehicle wells;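 active = activation above a set limit, based on mean plus 3 SD of controls, cut at about 140% in these data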
FLuc stim CS: FLuc activators, initial screening, artefact control for FLuc-dependent activation tests, biochemical, ATPlite luminescence. ATPlite luciferase biochemical, 10 min; 0 = ATP-free wells, 1 = DMSO control. 200,000 tested, under 10 active. activation factor at 10 µM. AID 1027, 2008. Luciferin 4-monooxygenase (Photinus pyralis), P08659;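 active = luciferase activation factor, scaled between plate controls, of at least 2 with compound at 10 µM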
Target sequence (P08659 whole entry, looked up): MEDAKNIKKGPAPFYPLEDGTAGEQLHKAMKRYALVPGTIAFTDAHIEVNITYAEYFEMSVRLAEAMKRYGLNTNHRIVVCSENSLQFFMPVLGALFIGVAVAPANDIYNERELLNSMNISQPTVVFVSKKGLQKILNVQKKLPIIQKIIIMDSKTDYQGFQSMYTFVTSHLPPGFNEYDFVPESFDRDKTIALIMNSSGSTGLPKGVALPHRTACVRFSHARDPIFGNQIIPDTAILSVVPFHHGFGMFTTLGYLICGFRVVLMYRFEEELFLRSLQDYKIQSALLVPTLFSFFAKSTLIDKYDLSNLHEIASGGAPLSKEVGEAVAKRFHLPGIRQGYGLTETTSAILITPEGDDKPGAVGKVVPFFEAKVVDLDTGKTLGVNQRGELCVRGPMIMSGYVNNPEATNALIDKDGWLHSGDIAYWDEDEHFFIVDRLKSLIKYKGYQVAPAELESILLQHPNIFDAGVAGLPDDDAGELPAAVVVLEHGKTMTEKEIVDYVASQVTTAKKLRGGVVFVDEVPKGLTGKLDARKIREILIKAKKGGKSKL
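test system = cell-free luciferase reagent | medium = PBS as buffer for the ATP substrate | dosing = test compounds dosed from 2 mM stocks in 100% DMSO | incubation = 10 min at ambient temperature | detection = luminescence measurement of luciferase light output | benchmarks = low control with PBS replacing ATP, high control enzyme plus ATP without compound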
STAT1 activator: STAT1 signaling activators, primary screen, cell-based, HTS, luciferase reporter; NIH 3T3 STAT1-luciferase reporter, IFN-gamma, luminescence; 100% = IFN-gamma alone, no compound; activation (% of control), % at 5.5 µM; 2.6% of 200,000 active;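 active = activation above the screen-wide mean activation plus 3 SD, cut at about 130% in these data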;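 also: raw ratio to IFN-gamma control signal so 100% means no change and 0% no light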
Pf gamet viab: late stage P. falciparum gametocyte viability inhibitors, primary screen, ATP luminescence, HTS | P. falciparum stage V gametocytes, 24 h | inhibition, % at 10.9 µM | 0.065% of 150,000 active;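 active = inhibition above the mean plus 3 SD of compounds within the control limits, set per campaign, cut at about 38% in these data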;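 also: 0% = DMSO wells and 100% = medium only without gametocytes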
FLuc inhib CS: firefly luciferase enzyme inhibitors, primary screen, artefact control for luciferase-based inhibitor screens, biochemical, luminescence, ATPLite; 10 min; inhibition, % at 10 µM; 1.5% of 200,000 active; AID 1006, 2008;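 active = inhibition above about 50% when tested at 10 µM, limit read from the data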
* = called active by the depositor; nt = no result shown.

SMILES | NF-kB expr up | APP 5'UTR act | FLuc stim CS | STAT1 activator | Pf gamet viab | FLuc inhib CS
CCC(=O)c1ccc(CCCCCC(=O)O)s1 | 1.26 | 11.6 | 1 | 99.5 | -5.8 | -3.3
CN=c1scc(-c2ccccc2F)n1/N=C(\C)c1cccnc1 | 5.97* | 186.4* | 0.3 | 131.8* | 8.4 | 73.0*
CCOc1ccc(N/C=C/C(=O)c2ccc(OC)cc2)cc1 | nt | nt | nt | nt | 3.4 | nt
O=C(Nc1ccc(CN2CCOCC2)cc1)c1cc2ccccn2n1 | 0.88 | 86.1 | 0.2 | 83.7 | nt | 78.5*
c1ccc(C2=NNC(=NC3CC3)SC2)cc1 | 2.19 | 22.3 | 0.4 | 76.0 | nt | 62.1*
Cc1ccc(NCCC(=O)c2cccs2)cc1C | 1.6 | 82.0 | 0.6 | 142.6* | -11.7 | 38.3
CC(C)C(=O)Nc1ccc(-c2csc(-c3ccccc3)n2)cc1 | 1.77 | 133.2 | 1 | 141.6* | nt | 2.5
CC(=O)Nc1cccc(Oc2ccc(-c3noc(C)n3)cc2)c1 | 2.56 | 89.1 | 0.8 | 138.4* | nt | 21.2
COC(=O)c1ccc(COc2ccc(/C=N/Nc3cccc(C(=O)O)c3)cc2)cc1 | nt | nt | nt | nt | 0.4 | nt
OCC(O)/C=N/Nc1nc2ccccc2s1 (configuration not stated) | 1.24 | 16.9 | 1 | 114.8 | 2.3 | -2.3
COc1ccc(CNCC(=O)Nc2cccc(S(N)(=O)=O)c2)cc1 | 1.1 | -3.0 | 1 | 98.1 | 2.9 | 3.7
CC(=O)Nc1cccc(C(=O)N/N=C/c2ccccc2F)c1 | 2.72 | 46.6 | 0.7 | 143.1* | -20.3 | 34.8
CCOC(=O)c1cc2ccc3ccccc3c2s1 | 3.06 | 74.5 | 0.8 | 151.4* | -23.9 | 18.8
NS(=O)(=O)c1ccc(N/C=C\C(=O)c2ccncc2)cc1 | 1.14 | -23.0 | 1 | 107.9 | nt | -0.6
Cc1nnc(SC(C)C(=O)Nc2ncc(Cl)cc2Cl)n1Cc1ccccc1 (configuration not stated) | 1.16 | 1.3 | 1 | 88.1 | nt | 3.3
CC(=O)NNc1nc2ccccc2s1 | 1.1 | 0.6 | 1.1 | 91.3 | nt | -7.0
O=C(NC(=S)Nc1ccc(N2CCCCC2)cc1)c1cccs1 | 1.53 | 136.2* | 0.6 | 148.3* | -2.0 | 36.3
O=C1CSC(=S)N1Cc1cccnc1 | 4.81* | 3.5 | 1 | 79.4 | nt | -3.4
O=C(N=Nc1c(O)[nH]c2ccccc12)c1cccs1 | 5.62* | 154.3* | 0.1 | 140.7* | -3.1 | 89.3*
c1ccc2c(-c3csc(-c4ccncc4)n3)c[nH]c2c1 | 2.19 | 30.8 | 0.8 | 147.3* | 14.5 | 19.5
COc1ccc(C(=O)N2CCCC(c3nc(-c4ccc(OC)c(OC)c4)no3)C2)c(OC)c1 (configuration not stated) | 0.92 | 1.8 | 1.1 | 90.7 | 14.5 | -7.5
CCC(C)N(CC(=O)Nc1cccc(C)c1C)C(=O)CCl (configuration not stated) | 0.1 | -6.0 | 1.1 | 64.0 | nt | -6.9
CCC1CCCCN1C(=O)c1cc(-c2ccc(Cl)c(Cl)c2)on1 (configuration not stated) | 1.12 | 39.7 | 1 | 122.1 | nt | 1.0
COC(=O)C(Cc1ccc(O)cc1)NC(=O)NC12CC3CC(CC(C3)C1)C2 (configuration not stated) | nt | nt | nt | nt | -5.5 | nt
O=C(CCS(=O)(=O)c1cccs1)NC1CCCCCC1 | 1.9 | 16.2 | 1 | 130.4* | nt | -1.7
SMILES | NF-kB expr up | APP 5'UTR act | FLuc stim CS | STAT1 activator | Pf gamet viab | FLuc inhib CS
CN(C)/C=C/C(=O)c1ccc(Oc2ccccc2)cc1 | 2.23 | 76.2 | 0.3 | 135.3* | -6.3 | 75.0*
COc1cccc(/C=N/NC(=O)CNC(=O)c2ccc3c(c2)OCCO3)c1O | 0.85 | -4.9 | 1 | 97.5 | -14.3 | 3.5
O=C(NC(=S)Nc1ccc2c(c1)OCCO2)c1ccco1 | nt | nt | nt | nt | -2.0 | nt
COc1ccccc1NC(=O)c1oc2ccc(C)cc2c1C | 2.46 | 2.1 | 0.8 | 129.0* | 19.3 | 22.3
CC(=O)c1c(C)[nH]c(C(=O)CSc2nnc(-c3ccccc3)o2)c1C | 0.94 | -5.8 | 1.1 | 89.5 | nt | -9.0
Cc1cc(NC(=O)CSc2nc3cc(C(=O)NCCCOC(C)C)ccc3c(=O)n2Cc2ccco2)no1 | 1.11 | 6.0 | 1 | 83.9 | -34.2 | 0.2
Cc1ccc(C(=O)O/N=C(\N)c2cccc([N+](=O)[O-])c2)cc1 | 3.76* | 158.4* | 0 | 147.4* | nt | 96.3*
Cc1ccc(NC(=O)c2snc3ccc(Cl)cc23)cc1C | 1.73 | 92.2 | 1 | 130.5* | -8.0 | 0.1
O=C(O)c1ccc2ncsc2c1 | nt | nt | nt | nt | 10.1 | nt
Cc1cccc(N(C(=O)c2nsc(Cl)c2Cl)C(C(=O)NC2CCCC2)c2ccc(O)cc2)c1 (configuration not stated) | 1.04 | 11.3 | 1.1 | 93.4 | 5.8 | -6.1
Nc1c(N=Nc2ccccc2F)c(=O)[nH]n1-c1ccccc1 | 3.08 | 61.1 | 0.9 | 134.5* | nt | 8.0
CC1CC(C)CN(CC(O)COCc2ccccc2)C1 (configuration not stated) | nt | nt | nt | nt | -5.9 | nt
CC(C)OC(=O)c1cc2ccccc2[nH]1 | 1.73 | 22.9 | 1 | 118.7 | 1.6 | -4.8
Cn1cc(/C=C2/SC(=O)N(c3ccccc3)C2=O)c2ccccc21 | 1.37 | -7.8 | 1 | 132.5* | -1.2 | -1.9
Cc1ccc(C(=O)Nc2cc3ccccc3oc2=O)cc1 | 1.05 | -66.1 | 0.1 | 11.9 | 12.8 | 86.6*
O=C(C=C1SCCS1)/C=C/c1ccco1 | 5.92* | 157.9* | 0.3 | 114.3 | 19.7 | 69.9*
Oc1ccccc1C(Nc1nccs1)c1ccc2cccnc2c1O (configuration not stated) | nt | nt | nt | nt | 2.9 | nt
COC(=O)c1ccc(CO/N=C/c2ccc(OC)cc2)o1 | 4.61* | 10.6 | 1 | 120.6 | -8.6 | -1.7
Cc1cc(-c2ccc(Cl)cc2)n2nc(N)nc2n1 | 1.17 | 8.0 | 0.9 | 94.5 | -3.4 | 5.6
CCSc1nc2c([nH]c3ccccc32)c(=O)n1C | 1 | -1.1 | 1 | 101.5 | nt | 0.6
Cc1cc(SCC(=O)N/N=C/c2ccc(O)c(O)c2O)c(C)cc1Br | 2.77 | -5.9 | 1 | 104.4 | 39.1* | 2.9
O=C(Nc1sc2c(c1C(=O)O)CCCCC2)c1ccco1 | 1.86 | 79.3 | 0.3 | 121.5 | 25.0 | 73.5*
Cc1ccc(C)c(Nc2nc(N)c3ccccc3n2)c1 | 1.11 | 183.8* | 0.3 | 123.6 | 14.7 | 65.9*
Oc1ccc(/C=N/n2c3ccccc3c3ccccc32)cc1 | 0.88 | 14.4 | 1 | 91.1 | nt | -3.2
Cc1ccc(/C=c2/sc3n(c2=O)CCCN=3)o1 | 2.08 | 28.2 | 0.8 | 128.7* | 19.6 | 19.4
O=C(O)CCN(CC(=O)c1ccc(Cl)cc1)S(=O)(=O)c1ccc([N+](=O)[O-])cc1 | nt | nt | nt | nt | -20.5 | nt
O=C(NCCn1ccc2ccccc21)c1ccc(S(=O)(=O)N2CCCCC2)cc1 | 1 | 11.1 | 1 | 94.1 | nt | -2.7
